A short description of assay [1]: Cytotoxicity against human MIAPaCa2 cells assessed as cell viability. The format is functional, cell-based. The following applies: MIA PaCa-2.
Assay [2] can be described thus: Cytotoxicity against ER-negative human SUM159 cells assessed as cell viability after 72 hrs by MTT assay in presence of IL-6. The format is functional, cell-based. As to conditions: SUM-159-PT. The gist of the method:
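SUM159 (ER negative) seeded at 3,000 cells/well, given […] compound in triplicate with 10% FBS. Incubated 72 h at 37 °C, then MTT read-out, absorbance at 595 nm. IC50 from curve fitting.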

Assay [3] concerns the target T1, IL6Ralpha/GP130 (Homo sapiens) (UniProt P08887+P40189). The experiment in a line: Inhibition of IL-6Ralpha/GP130 interaction in ER-negative human SUM159 cells overexpressing IL-6 assessed as inhibition of constitutive STAT3 phosphorylation at Y705 at 10 to 30 uM after 24 hrs by Western blot analysis. The format is cell-based. A digest of the protocol:
(§1)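 Constitutive STAT3 activity in SUM159 (ER negative) cells grown in DMEM/10% FBS. Compound (10-50µM) or DMSO added at 60-80% confluence with 10% FBS for 24 h. RIPA whole-cell lysates run on SDS-PAGE and immunoblotted overnight at 4 °C for pSTAT3 (Tyr705), STAT3 and GAPDH. Detection by chemiluminescence.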

The subject of a further assay is PANC-1. The experiment in a line: Inhibition of IFN-gamma receptor/GP130 interaction in human PANC-1 cells assessed as inhibition of IFN-gamma-induced STAT1 phosphorylation at Y701 at 25 uM […] measured after 24 hrs by Western blot analysis. The format is cell-based. The gist of the method: (§2)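 PANC-1 cells (GP130+, ER−) in DMEM/10% FBS, stimulated with 50 ng/ml IL-6 or IFN-γ for 30 min before compound (10-50µM range), then 24 h at 60-80% confluence with 10% FBS. Whole-cell extracts made in RIPA with protease inhibitors. Blotted for pSTAT3 (Tyr705), STAT3, pSTAT1 (Tyr701), STAT1 and GAPDH, with chemiluminescent detection.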
Background: In western blotting, separated proteins are transferred to a membrane and probed.

Assay [4] concerns the target LIFR/GP130 (Homo sapiens) (UniProt P40189+P42702). The experiment in a line: Inhibition of LIFR/GP130 interaction in human PANC-1 cells assessed as inhibition of LIF-induced STAT3 phosphorylation at Y705 at 25 uM after 24 hrs by Western blot analysis. The format is cell-based.
Assay [5] addresses T1, IL6Ralpha/GP130 (Homo sapiens). The assay is described as follows: Inhibition of IL-6Ralpha/GP130 interaction in human PANC-1 cells assessed as inhibition of IL-6-induced STAT3 phosphorylation at Y705 at 25 uM […] measured after 24 hrs by Western blot analysis. The format is cell-based. A digest of the protocol:
as §2

The target of assay [6] is T2, Interleukin-6 receptor subunit beta (Homo sapiens, UniProt P40189).
T2 sequence (P40189 whole entry): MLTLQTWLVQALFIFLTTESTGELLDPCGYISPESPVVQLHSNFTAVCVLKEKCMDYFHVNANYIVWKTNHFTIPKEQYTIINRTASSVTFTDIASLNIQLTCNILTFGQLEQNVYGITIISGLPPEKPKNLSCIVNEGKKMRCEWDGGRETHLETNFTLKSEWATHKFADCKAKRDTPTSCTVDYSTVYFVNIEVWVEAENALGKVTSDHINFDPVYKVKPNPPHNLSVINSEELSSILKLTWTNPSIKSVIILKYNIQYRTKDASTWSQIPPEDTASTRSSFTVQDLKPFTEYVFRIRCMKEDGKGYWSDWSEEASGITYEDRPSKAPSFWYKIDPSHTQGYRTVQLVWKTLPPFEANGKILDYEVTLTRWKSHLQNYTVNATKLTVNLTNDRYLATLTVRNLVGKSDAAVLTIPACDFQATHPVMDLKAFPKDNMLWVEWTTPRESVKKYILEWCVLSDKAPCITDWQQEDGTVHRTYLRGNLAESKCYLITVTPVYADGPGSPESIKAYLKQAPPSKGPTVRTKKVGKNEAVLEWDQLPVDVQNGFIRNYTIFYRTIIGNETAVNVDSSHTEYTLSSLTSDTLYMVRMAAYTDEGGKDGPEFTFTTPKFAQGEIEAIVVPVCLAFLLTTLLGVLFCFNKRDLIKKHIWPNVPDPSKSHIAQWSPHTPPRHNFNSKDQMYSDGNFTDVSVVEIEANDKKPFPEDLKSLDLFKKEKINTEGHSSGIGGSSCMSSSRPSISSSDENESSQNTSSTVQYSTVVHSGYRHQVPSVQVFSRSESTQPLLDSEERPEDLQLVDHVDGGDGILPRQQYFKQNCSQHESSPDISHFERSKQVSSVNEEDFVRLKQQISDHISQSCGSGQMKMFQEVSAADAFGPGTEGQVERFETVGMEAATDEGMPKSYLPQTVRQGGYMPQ
The experiment in a line: Binding affinity to GP130 (unknown origin) by surface plasmon resonance analysis. (SPR reads the build-up and loss of mass on a sensor chip optically.)

The target in assay [7] is T1, IL6Ralpha/GP130 (Homo sapiens). The experiment in a line: Inhibition of IL-6Ralpha/GP130 interaction in ER-negative human SUM159 cells overexpressing IL-6 assessed as inhibition of constitutive STAT3 phosphorylation at Y705 at 15 to 50 uM after 24 hrs by Western blot analysis. The format is cell-based. The gist of the method:
as §1

SMILES strings stand for the structures. Calls of active or inactive are those of the source. No cut-off for these calls is given here.

T1 sequence (P08887 whole entry, looked up, one chain of several): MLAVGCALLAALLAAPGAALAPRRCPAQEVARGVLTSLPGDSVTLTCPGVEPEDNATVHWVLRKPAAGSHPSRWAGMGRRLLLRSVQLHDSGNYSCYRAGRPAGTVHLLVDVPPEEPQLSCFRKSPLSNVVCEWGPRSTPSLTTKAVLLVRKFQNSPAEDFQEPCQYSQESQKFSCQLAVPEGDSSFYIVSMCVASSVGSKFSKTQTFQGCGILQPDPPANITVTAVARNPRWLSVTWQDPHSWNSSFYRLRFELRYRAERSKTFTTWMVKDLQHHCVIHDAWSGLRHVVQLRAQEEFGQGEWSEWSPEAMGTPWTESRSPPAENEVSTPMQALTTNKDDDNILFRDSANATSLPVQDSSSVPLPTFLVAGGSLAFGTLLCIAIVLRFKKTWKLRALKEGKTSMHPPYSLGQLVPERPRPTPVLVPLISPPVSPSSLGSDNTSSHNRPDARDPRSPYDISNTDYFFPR
Sequence of LIFR/GP130 (Homo sapiens) (P42702 whole entry, looked up, one chain of several): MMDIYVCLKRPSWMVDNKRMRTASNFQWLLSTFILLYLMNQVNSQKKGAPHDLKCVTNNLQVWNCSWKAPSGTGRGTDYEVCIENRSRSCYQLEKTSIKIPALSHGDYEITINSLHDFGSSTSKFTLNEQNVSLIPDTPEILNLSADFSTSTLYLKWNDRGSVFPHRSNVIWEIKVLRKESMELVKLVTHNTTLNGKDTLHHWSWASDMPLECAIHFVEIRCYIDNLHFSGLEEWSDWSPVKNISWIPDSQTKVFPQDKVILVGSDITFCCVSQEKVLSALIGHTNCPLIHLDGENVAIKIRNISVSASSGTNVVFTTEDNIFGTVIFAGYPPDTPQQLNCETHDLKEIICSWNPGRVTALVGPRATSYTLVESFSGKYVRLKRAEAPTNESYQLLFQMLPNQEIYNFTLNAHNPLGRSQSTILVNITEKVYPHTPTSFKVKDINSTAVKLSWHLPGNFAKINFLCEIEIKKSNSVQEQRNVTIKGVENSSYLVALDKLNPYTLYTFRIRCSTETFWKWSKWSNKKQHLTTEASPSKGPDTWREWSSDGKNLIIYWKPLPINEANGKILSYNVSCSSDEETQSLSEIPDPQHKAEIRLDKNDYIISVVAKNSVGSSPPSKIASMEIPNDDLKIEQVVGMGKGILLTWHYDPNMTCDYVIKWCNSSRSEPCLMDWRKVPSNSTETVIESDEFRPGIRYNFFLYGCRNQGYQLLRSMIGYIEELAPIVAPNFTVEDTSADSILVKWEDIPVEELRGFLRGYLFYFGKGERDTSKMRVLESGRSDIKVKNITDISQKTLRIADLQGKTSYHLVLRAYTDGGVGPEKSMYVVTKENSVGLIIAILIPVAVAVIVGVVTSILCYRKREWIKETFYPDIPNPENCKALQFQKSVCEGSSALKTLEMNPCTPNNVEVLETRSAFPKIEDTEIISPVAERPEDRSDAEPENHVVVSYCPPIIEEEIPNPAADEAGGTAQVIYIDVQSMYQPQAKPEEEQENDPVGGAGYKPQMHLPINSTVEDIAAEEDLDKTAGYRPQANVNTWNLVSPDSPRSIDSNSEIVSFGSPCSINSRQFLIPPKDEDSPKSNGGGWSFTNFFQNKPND

As for `Cc1c(-c2ccc(O)cc2)n(Cc2ccc(OCCN3CCCCCC3)cc2)c2ccc(O)cc12` [BAZEDOXIFENE], the IC50 – broadly, the point on the concentration scale where inhibition reaches its midpoint – was found to be 9.7 µM in assay [1] and 24.9 µM in assay [2]. For the same compound, the inhibition result in assay [3] and in assay [5] was “Active” in each case. Also, the inhibition entry (in the assay with PANC-1; in assay [4]) was “inactive” each time.

Turning to `CCCCC1=C(C)C(=O)[C@](C)(CN2c3ccccc3[C@]3(O)CCOC23)C1=O` (stereo partly drawn) [MADINDOLINE A], binding in assay [6] was characterised by a dissociation constant (Kd) of 288 µM. For the same compound, the IC50 in assay [2] is greater than 250 µM.

`O=C(c1ccc(OCCN2CCCCC2)cc1)c1c(-c2ccc(O)cc2)sc2cc(O)ccc12` [RALOXIFENE]: the IC50 in assay [1] came out at 26.3 µM; in assay [2], 43.2 µM. Further, the inhibition result (with PANC-1; in assay [4]) was “inactive” in each case. In assay [7], the inhibition entry was “Active”.

(Values after ChEMBL document CHEMBL3124858, “Drug design targeting protein-protein interactions (PPIs) using multiple ligand simultaneous docking (MLSD) and drug repositioning: discovery of raloxifene and bazedoxifene as novel inhibitors of IL-6/GP130 interface” (J Med Chem, 2014).)
